What was measured:
Bos taurus = species: Bos taurus; test: In vitro percent maximal stimulation relative to dopamine (125 uM) in bovine retina; format: functional
Procedure, shortened: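 Bovine retina adenylate cyclase stimulation, expressed as a percentage of the maximal effect produced by 125 μM dopamine.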

Rattus norvegicus [1] = species: Rattus norvegicus; test: Tested in vitro for percent maximal inhibition in rat striatal slices (% of control) expressed as change of S2/S1 versus control at 1 uM
[2] = In vitro potency against adenylate cyclase in bovine retina; format: tissue-based
Procedure, shortened: (§1)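 Dopamine-sensitive adenylate cyclase assay on bovine retina tissue. Values are means of two to six independent experiments, each run in triplicate.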

Rattus norvegicus [3] = species: Rattus norvegicus; test: In vitro potency in rat striatal slices by electrically evoked acetylcholine release; format: functional
Rattus norvegicus [4] = species: Rattus norvegicus; test: Tested in vitro for percent maximal inhibition in rat striatal slices (% of control) expressed as change of S2/S1 versus control at 1 uM; remark: listed apart in the source
[5] = Compound was evaluated for in vitro potency against adenylate cyclase in bovine retina; format: tissue-based; procedure, shortened: as §1

CN1Cc2ccccc2[C@@H]2c3cccc4[nH]cc(c34)C[C@H]21 (racemic) [listing 1 of 2 here]
Relative to DA (Bos taurus): 57% | inhibition at 1 µM (Rattus norvegicus [1]): 0%

CN1Cc2ccccc2[C@@H]2c3cccc4[nH]cc(c34)C[C@H]21 (racemic) [listing 2 of 2 here]
pD2 [2]: 6.1

CN1CCC[C@@H]2c3cccc4[nH]cc(c34)C[C@H]21
pD2 [2]: 5.2 | Relative to DA (Bos taurus): 24% | pD2 (Rattus norvegicus [3]): 7.5 | inhibition at 1 µM (Rattus norvegicus [4]): 30%

Oc1cc2c(cc1O)C(c1ccccc1)CNCC2 (centres undefined) [SKF-38393]
pD2 [2]: 6.6 | Relative to DA (Bos taurus): 58% | inhibition at 1 µM (Rattus norvegicus [4]): 0%

CN1CCC[C@@H]2Cc3c(O)cccc3C[C@H]21
pD2 [2]: 6.15 | Relative to DA (Bos taurus): 14% | pD2 (Rattus norvegicus [3]): 7.3 | inhibition at 1 µM (Rattus norvegicus [4]): 62%

CN1Cc2ccccc2[C@@H]2c3cccc4[nH]cc(c34)C[C@H]21 (stereo in doubt) [listing 1 of 2 here]
pD2 [5]: 6.9

CN1Cc2ccccc2[C@@H]2c3cccc4[nH]cc(c34)C[C@H]21 (stereo in doubt) [listing 2 of 2 here]
Relative to DA (Bos taurus): 68%

CN1CCc2cccc3c2[C@H]1Cc1ccc(O)c(O)c1-3 [APOMORPHINE]
pD2 [2]: 6.2 | Relative to DA (Bos taurus): 38% | pD2 (Rattus norvegicus [3]): 7.5 | inhibition at 1 µM (Rattus norvegicus [4]): 85%

Oc1ccc([C@@H]2CNCc3ccccc32)cc1O
pD2 [2]: 6 | Relative to DA (Bos taurus): 86% | inhibition at 1 µM (Rattus norvegicus [4]): 0%

CN1Cc2ccccc2[C@@H]2c3cccc4[nH]cc(c34)C[C@H]21 (stereo in doubt; (+)-1)
Relative to DA (Bos taurus): 0%

Reference: ChEMBL document CHEMBL1126644, “Structure-activity relationships in the trans-hexahydroindolo[4,3-ab]phenanthridine ("benzergoline") series. 2. Resolution, absolute configuration, and dopaminergic activity of the selective D1 agonist CY 208-243 and its implication for an "extended rotamer-based dopamine receptor model"” (1993)
